{"source": "paper PMC2212458", "about": "(The Journal of Experimental Medicine, 1998)", "key": {"H-2D^b": {"target": "H-2D^b (Mus musculus, UniProt P01899)", "sequence (P01899 whole entry, looked up)": "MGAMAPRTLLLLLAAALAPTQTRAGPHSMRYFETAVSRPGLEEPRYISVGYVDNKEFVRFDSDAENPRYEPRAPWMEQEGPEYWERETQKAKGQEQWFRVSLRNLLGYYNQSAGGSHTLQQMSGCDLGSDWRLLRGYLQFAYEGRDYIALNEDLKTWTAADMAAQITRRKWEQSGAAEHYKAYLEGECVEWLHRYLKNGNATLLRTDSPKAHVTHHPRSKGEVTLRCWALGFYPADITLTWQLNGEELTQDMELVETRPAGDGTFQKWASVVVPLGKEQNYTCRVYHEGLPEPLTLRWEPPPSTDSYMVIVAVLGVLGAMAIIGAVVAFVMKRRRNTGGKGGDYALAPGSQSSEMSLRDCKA", "experiment": "MHC class I stabilization assay on RMA/S cells", "type": "binding", "how_it_was_run": "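RMA/S cells (TAP-deficient, H-2b) preincubated 24 h at room temperature, then pulsed with peptides across a concentration range, with control peptides, at room temperature (25°C). Next, 4 h at 37°C to allow turnover of empty class I. Stained with FITC anti-H-2Db mAb KH95 for 1 h at 4°C and analysed by flow cytometry. Expressed as percentage of maximal stabilization at 100 μM.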"}, "[1]": {"tested_on": "gp100-reactive T cells with EL-4 thymoma cells", "experiment": "Recognition of peptide-pulsed EL-4 at limiting concentrations, IFN-γ ELISA", "type": "cell-based", "conditions": "human versus mouse epitope"}}, "data": [{"sequence": "KVPRNQDWL [hgp100_25–33]", "values": [{"measurement": "affinity for H-2D^b", "setting": "H-2D^b; compared with mgp100_25–33, Fig. 6", "result": "dramatically increased affinity"}, {"measurement": "increase in ability to stabilize “empty” D^b on RMA-S cells", "setting": "H-2D^b; human versus mouse epitope", "result": 2, "unit": "log"}, {"measurement": "increase in ability to trigger interferon γ release by T cells", "setting": "[1]", "result": 3, "unit": "log"}]}]}
